{"source": "ChEMBL document CHEMBL1153731", "about": "“Methicillin-resistant Staphylococcus aureus (MRSA)-active metabolites from Platanus occidentalis (American Sycamore)” (J Nat Prod, 2009)", "key": {"Staphylococcus aureus [1]": {"tested_on": "Staphylococcus aureus", "assay": "Antibacterial activity against methicillin-resistant Staphylococcus aureus by NCCLS method", "type": "functional, organism-based", "summary_of_the_method": "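MRSA tested in vitro by CLSI (formerly NCCLS) broth microdilution. Samples were diluted in 0.9% saline and run in duplicate in 96-well microplates. Cell suspension was added to reach the target inoculum, with media and solvent controls included. IC50 was taken from percent growth plotted against concentration. MIC was the lowest concentration with no detectable growth; MBC was the lowest concentration that killed the organism.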"}, "Staphylococcus aureus [2]": {"tested_on": "Staphylococcus aureus", "assay": "Antibacterial activity against Staphylococcus aureus by NCCLS method", "type": "functional, organism-based", "summary_of_the_method": "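Microdilution per CLSI (formerly NCCLS). Samples run in duplicate, diluted in 0.9% saline in 96-well plates, then microbial suspensions added to reach the target inocula. Media and solvent controls in every assay. IC50 read from a plot of percent growth against concentration. MIC taken as the lowest concentration with no detectable growth; MBC as the lowest concentration that kills the organism.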"}, "Staphylococcus aureus [3]": {"tested_on": "Staphylococcus aureus", "assay": "Antibacterial activity against Staphylococcus aureus infected in CD1 mouse thigh muscle assessed as reduction in colony forming unit at 15 mg/kg, ip administered 2 hrs after infection measured after 48 hrs", "type": "functional, Muscle tissue", "conditions": "route intraperitoneal", "summary_of_the_method": "(§1)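 Neutropenic thigh infection in CD-1 mice. Neutropenia induced by cyclophosphamide 100 mg/kg ip on days -4 and -1. Each rear thigh inoculated im with MRSA, 1.5 × 10⁶ cfu in 50 μL. n = 2 mice per group, each thigh a data point. Compound given ip starting 2 h post-inoculation; saline and vancomycin controls. Sacrifice at 48 h; thighs weighed, homogenized in 5.0 mL saline, plated for cfu/g tissue.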"}, "Aspergillus fumigatus": {"tested_on": "Aspergillus fumigatus", "assay": "Antifungal activity against Aspergillus fumigatus at 100 ug/ml by NCCLS method", "type": "functional, organism-based"}, "[4]": {"tested_on": "Mycobacterium intracellulare", "assay": "Antibacterial activity against Mycobacterium intracellular at 100 ug/ml by NCCLS method", "type": "functional, organism-based"}, "Staphylococcus aureus [5]": {"tested_on": "Staphylococcus aureus", "assay": "Antibacterial activity against Staphylococcus aureus infected in CD1 mouse thigh muscle assessed as reduction in colony formation unit at 3.0 mg/kg, ip administered 2 hrs after infection measured after 48 hrs relative to control", "type": "functional, Muscle tissue", "parameters": "scale not given: the % may be the effect or the level left", "conditions": "route intraperitoneal", "summary_of_the_method": "as §1"}, "Staphylococcus aureus [6]": {"tested_on": "Staphylococcus aureus", "assay": "Antibacterial activity against Staphylococcus aureus infected in CD1 mouse thigh muscle assessed as reduction in colony forming unit at 3.0 mg/kg, ip administered 2 hrs after infection measured after 48 hrs", "type": "functional, Muscle tissue", "conditions": "route intraperitoneal", "summary_of_the_method": "as §1"}, "Cryptococcus neoformans": {"tested_on": "Cryptococcus neoformans", "assay": "Antifungal activity against Cryptococcus neoformans at 100 ug/ml by NCCLS method", "type": "functional, organism-based"}, "Candida albicans": {"tested_on": "Candida albicans", "assay": "Antifungal activity against Candida albicans at 100 ug/ml by NCCLS method", "type": "functional, organism-based"}, "Mus musculus": {"tested_on": "Mus musculus", "assay": "Toxicity in CD1 mouse up to 20 mg/kg, ip after 2 days", "type": "organism-based", "parameters": "dose 20 mg/kg, route intraperitoneal", "conditions": "in vivo, 48 h", "summary_of_the_method": "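Preliminary tolerance study: CD-1 mice dosed ip daily for 2 days at up to 20 mg/kg and watched for untoward effects.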"}, "Staphylococcus aureus [7]": {"tested_on": "Staphylococcus aureus", "assay": "Antibacterial activity against Staphylococcus aureus infected in CD1 mouse thigh muscle assessed as reduction in colony forming unit at 15 mg/kg, ip administered 2 hrs after infection measured after 48 hrs relative to control", "type": "functional, Muscle tissue", "parameters": "scale not given: the % may be the effect or the level left", "conditions": "route intraperitoneal", "summary_of_the_method": "as §1"}, "Escherichia coli": {"tested_on": "Escherichia coli", "assay": "Antibacterial activity against Escherichia coli at 100 ug/ml by NCCLS method", "type": "functional, organism-based"}, "Vero": {"tested_on": "Vero", "assay": "Cytotoxicity against african green monkey Vero cells up to 100 ug/ml", "type": "cell-based", "conditions": "chlorocebus sabaeus"}, "Pseudomonas aeruginosa": {"tested_on": "Pseudomonas aeruginosa", "assay": "Antibacterial activity against Pseudomonas aeruginosa at 100 ug/ml by NCCLS method", "type": "functional, organism-based"}, "Staphylococcus aureus [8]": {"tested_on": "Staphylococcus aureus", "assay": "Antibacterial activity against methicillin-resistant Staphylococcus aureus at 100 ug/ml by NCCLS method", "type": "functional, organism-based"}}, "note": "Activity calls are given as the source filed them. The calls are words filed in the database; no cut-off is given here."}
{"molecule": "C[C@@H]1O[C@@H](Oc2c(-c3ccc(O)cc3)oc3cc(O)cc(O)c3c2=O)[C@H](OC(=O)/C=C/c2ccc(O)cc2)[C@H](OC(=O)/C=C/c2ccc(O)cc2)[C@H]1O", "values": [{"measurement": "IC50", "setting": "Staphylococcus aureus [1]", "value": 2, "unit": "µg/mL"}, {"measurement": "MIC", "setting": "Staphylococcus aureus [1]", "value": 10, "unit": "µg/mL"}, {"measurement": "IC50", "setting": "Staphylococcus aureus [2]", "value": 3.7, "unit": "µg/mL"}, {"measurement": "MIC", "setting": "Staphylococcus aureus [2]", "value": 13.3, "unit": "µg/mL"}, {"measurement": "Activity", "setting": "Staphylococcus aureus [3]", "value": 1.8, "unit": "×10⁷ /g"}, {"measurement": "Activity", "setting": "Aspergillus fumigatus", "value": "inactive"}, {"measurement": "Activity", "setting": "[4]", "value": "inactive"}, {"measurement": "Activity", "setting": "Staphylococcus aureus [5]", "value": 67, "unit": "%"}, {"measurement": "Activity", "setting": "Staphylococcus aureus [6]", "value": 2.6, "unit": "×10⁷ /g"}, {"measurement": "Activity", "setting": "Cryptococcus neoformans", "value": "inactive"}, {"measurement": "Activity", "setting": "Candida albicans", "value": "inactive"}, {"measurement": "Activity", "setting": "Mus musculus", "value": "Non-toxic"}, {"measurement": "Activity", "setting": "Staphylococcus aureus [7]", "value": 78, "unit": "%"}, {"measurement": "Activity", "setting": "Escherichia coli", "value": "inactive"}, {"measurement": "Activity", "setting": "Vero", "value": "Non-toxic"}, {"measurement": "Activity", "setting": "Pseudomonas aeruginosa", "value": "inactive"}]}
{"molecule": "CCN1CCN(C(=O)N[C@@H](C(=O)N[C@@H]2C(=O)N3[C@@H]2SC(C)(C)[C@@H]3C(=O)O)c2ccccc2)C(=O)C1=O", "note": "[PIPERACILLIN]", "values": [{"measurement": "IC50", "setting": "Staphylococcus aureus [8]", "value": "Not Active"}, {"measurement": "MIC", "setting": "Staphylococcus aureus [8]", "value": "inactive"}]}
{"molecule": "O=C(O)c1cn(C2CC2)c2cc(N3CCNCC3)c(F)cc2c1=O", "note": "[CIPROFLOXACIN]", "values": [{"measurement": "MIC", "setting": "Staphylococcus aureus [1]", "value": 0.3, "unit": "µg/mL"}, {"measurement": "MIC", "setting": "Staphylococcus aureus [2]", "value": 0.4, "unit": "µg/mL"}]}
{"molecule": "Cc1onc(-c2ccccc2Cl)c1C(=O)N[C@@H]1C(=O)N2[C@@H]1SC(C)(C)[C@@H]2C(=O)O", "note": "[CLOXACILLIN]", "values": [{"measurement": "IC50", "setting": "Staphylococcus aureus [1]", "value": 8.9, "unit": "µg/mL"}]}
{"molecule": "COc1cccc(OC)c1C(=O)N[C@@H]1C(=O)N2[C@@H]1SC(C)(C)[C@@H]2C(=O)O", "note": "[METHICILLIN]", "values": [{"measurement": "IC50", "setting": "Staphylococcus aureus [8]", "value": "Not Active"}, {"measurement": "MIC", "setting": "Staphylococcus aureus [8]", "value": "inactive"}, {"measurement": "IC50", "setting": "Staphylococcus aureus [2]", "value": 0.4, "unit": "µg/mL"}, {"measurement": "MIC", "setting": "Staphylococcus aureus [2]", "value": 2.5, "unit": "µg/mL"}]}
{"molecule": "C[C@@H]1O[C@@H](Oc2c(-c3ccc(O)cc3)oc3cc(O)cc(O)c3c2=O)[C@H](OC(=O)/C=C/c2ccc(O)cc2)[C@H](OC(=O)/C=C\\c2ccc(O)cc2)[C@H]1O", "values": [{"measurement": "IC50", "setting": "Staphylococcus aureus [1]", "value": 0.8, "unit": "µg/mL"}, {"measurement": "MIC", "setting": "Staphylococcus aureus [1]", "value": 1.7, "unit": "µg/mL"}, {"measurement": "IC50", "setting": "Staphylococcus aureus [2]", "value": 1.6, "unit": "µg/mL"}, {"measurement": "MIC", "setting": "Staphylococcus aureus [2]", "value": 5.8, "unit": "µg/mL"}, {"measurement": "Activity", "setting": "Aspergillus fumigatus", "value": "inactive"}, {"measurement": "Activity", "setting": "[4]", "value": "inactive"}, {"measurement": "Activity", "setting": "Cryptococcus neoformans", "value": "inactive"}, {"measurement": "Activity", "setting": "Candida albicans", "value": "inactive"}, {"measurement": "Activity", "setting": "Escherichia coli", "value": "inactive"}, {"measurement": "Activity", "setting": "Vero", "value": "Non-toxic"}, {"measurement": "Activity", "setting": "Pseudomonas aeruginosa", "value": "inactive"}]}
{"molecule": "C[C@@H]1O[C@@H](Oc2c(-c3ccc(O)cc3)oc3cc(O)cc(O)c3c2=O)[C@H](OC(=O)/C=C\\c2ccc(O)cc2)[C@H](OC(=O)/C=C/c2ccc(O)cc2)[C@H]1O", "values": [{"measurement": "IC50", "setting": "Staphylococcus aureus [1]", "value": 0.7, "unit": "µg/mL"}, {"measurement": "MIC", "setting": "Staphylococcus aureus [1]", "value": 1.3, "unit": "µg/mL"}, {"measurement": "IC50", "setting": "Staphylococcus aureus [2]", "value": 1.4, "unit": "µg/mL"}, {"measurement": "MIC", "setting": "Staphylococcus aureus [2]", "value": 3.8, "unit": "µg/mL"}, {"measurement": "Activity", "setting": "Aspergillus fumigatus", "value": "inactive"}, {"measurement": "Activity", "setting": "[4]", "value": "inactive"}, {"measurement": "Activity", "setting": "Cryptococcus neoformans", "value": "inactive"}, {"measurement": "Activity", "setting": "Candida albicans", "value": "inactive"}, {"measurement": "Activity", "setting": "Escherichia coli", "value": "inactive"}, {"measurement": "Activity", "setting": "Vero", "value": "Non-toxic"}, {"measurement": "Activity", "setting": "Pseudomonas aeruginosa", "value": "inactive"}]}
